# The source made the active and inactive calls. The rule behind the calls is not given here.
# Tests used:
# Cytochrome P450 1A2 = Cytochrome P450 1A2 (Homo sapiens, UniProt P05177); experiment: Inhibition of human liver microsomes CYP1A2 after 30 mins in presence of NADPH; type: ADME
# [1] = Volume of distribution in steady state in mouse at 2 mg/kg, iv through bolus administration after 0.05 to 24 hrs by LC/MS/MS analysis; type: ADME, organism-based; conditions: in vivo, read-out: Vdss
# [2] = molecular target: Proto-oncogene tyrosine-protein kinase receptor Ret (Homo sapiens, UniProt P07949); experiment: Inhibition of partial length human RET expressed in bacterial system
# [3] = AUC in cynomolgus monkey plasma at 2 mg/kg, administered through oral gavage after 0.25 to 48 hrs by LC/MS/MS analysis; type: ADME, organism-based, Macaca fascicularis; parameters: time upper 48 hr, dose 2 mg/kg, time lower 0.25 hr, route oral
# Cytochrome P450 3A4 = Cytochrome P450 3A4 (Homo sapiens, UniProt P08684); experiment: Inhibition of human liver microsomes CYP3A4 after 30 mins in presence of NADPH; type: ADME
# Mus musculus [4] = experiment: Antiarthritic activity in DBA/1 mouse model of collagen-induced arthritis inflammation assessed as reduction of disease severity at 30 mg/kg, qd administered through oral gavage dosed after day 21 booster immunization; type: functional, organism-based
# [5] = Half life in mouse plasma at 2 mg/kg, iv through bolus administration after 0.05 to 24 hrs by LC/MS/MS analysis; type: ADME, organism-based
# Mus musculus [6] = experiment: Antiarthritic activity in Balb/C mouse model of anti-collagen antibody-induced arthritis assessed as reduction in paw clinical scores at dosed orally daily for 3 days followed by LPS challenge; type: functional, organism-based
# Mus musculus [7] = experiment: Antiarthritic activity in DBA/1 mouse model of collagen-induced arthritis inflammation assessed reduction in disease severity at 10 mg/kg, po dosing daily starting on day of primary immunization; type: functional; parameters: scale not given: the % may be the effect or the level left
# [8] = Plasma clearance in mouse at 2 mg/kg, iv through bolus administration after 0.05 to 24 hrs by LC/MS/MS analysis; type: ADME, organism-based
# [9] = molecular target: BDNF/NT-3 growth factors receptor (Homo sapiens, UniProt Q16620); experiment: Inhibition of partial length human TRKB expressed in mammalian system
# [10] = Protein binding in human serum; type: ADME, cell-free; conditions: read-out: PB (converted)
# Cytochrome P450 2C9 = Cytochrome P450 2C9 (Homo sapiens, UniProt P11712); experiment: Inhibition of human liver microsomes CYP2C9 after 30 mins in presence of NADPH; type: ADME
# Mus musculus [11] = experiment: Antiarthritic activity in DBA/1 mouse model of collagen-induced arthritis inflammation assessed reduction in disease severity at 20 to 30 mg/kg, po dosing daily starting on day of primary immunization; type: functional; parameters: scale not given: the % may be the effect or the level left
# Salmonella typhimurium = experiment: Mutagenic activity in Salmonella typhimurium by AMES test; type: toxicity, organism-based; conditions: salmonella enterica subsp. enterica serovar typhimurium
# [12] = Passive permeability from basolateral to apical side in human Caco2 cells; type: ADME, cell-based; conditions: Caco-2, read-out: permeability
# [13] = Aqueous solubility of the compound; type: physicochemical; conditions: aqueous medium
# [14] = Protein binding in mouse serum; type: ADME, cell-free; conditions: read-out: PB
# [15] = molecular target: Tyrosine-protein kinase Lck (Homo sapiens, UniProt P06239); experiment: Inhibition of partial length human LCK expressed in bacterial system
# [16] = molecular target: High affinity nerve growth factor receptor (Homo sapiens, UniProt P04629); experiment: Inhibition of partial length human TRKA expressed in mammalian system
# Mus musculus [17] = experiment: Antiarthritic activity in po dosed CIA DBA/1 mouse model assessed as reduction of disease severity after 21 days; type: functional, organism-based
# [18] = Tmax in cynomolgus monkey plasma at 2 mg/kg, administered through oral gavage after 0.25 to 48 hrs by LC/MS/MS analysis; type: ADME, organism-based, Macaca fascicularis
# [19] = Plasma clearance in Beagle dog at 2 mg/kg, iv through bolus administration after 0.167 to 48 hrs by LC/MS/MS analysis; type: ADME, organism-based, Canis lupus familiaris
# [20] = Tmax in mouse plasma at 5 mg/kg, administered through oral gavage after 0.25 to 24 hrs by LC/MS/MS analysis; type: ADME, organism-based
# [21] = Tmax in Sprague-Dawley rat plasma at 5 mg/kg, administered through oral gavage by LC/MS/MS analysis; type: ADME, organism-based
# [22] = Permeability of the compound at pH 7.4 by PAMPA; type: ADME; conditions: read-out: permeability
# Mus musculus [23] = experiment: Time required for plasma concentration to reach above in vitro BCR/IgM/IgG-stimulated CD69 expression mouse whole blood IC50 in DBA/1 mouse CIA model at 10 mg/kg administered daily through oral gavage starting on day of primary immunization; type: ADME, organism-based; conditions: in vivo
# [24] = Permeability of the compound at pH 5.5 by PAMPA; type: ADME; conditions: read-out: permeability
# [25] = Passive permeability from apical to basolateral side in human Caco2 cells; type: ADME, cell-based; conditions: Caco-2, read-out: permeability
# [26] = AUC in mouse plasma at 5 mg/kg, administered through oral gavage after 0.25 to 24 hrs by LC/MS/MS analysis; type: ADME, organism-based; parameters: time 0.25-24 hr, dose 5 mg/kg, route oral
# [27] = Solubility of the compound in fed state simulated intestinal fluid; type: physicochemical
# [28] = Oral bioavailability in Sprague-Dawley rat at 5 mg/kg by LC/MS/MS analysis; type: ADME, organism-based; conditions: in vivo
# [29] = Cmax in Balb/C mouse at 10 mg/kg, po; type: ADME, organism-based; parameters: dose 10 mg/kg, route oral; conditions: in vivo
# Procedure, shortened: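 Male Balb/C mice dosed orally once at 10 mg/kg in PEG300/TPGS/ethanol (90/5/5 v/v/v).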
# [30] = Solubility of the compound in fasted state simulated intestinal fluid; type: physicochemical
# [31] = molecular target: Receptor tyrosine-protein kinase erbB-4 (Homo sapiens, UniProt Q15303); experiment: Inhibition of partial length human HER4 expressed in bacterial system
# [32] = Half life in Sprague-Dawley rat plasma at 2 mg/kg, iv through bolus administration by LC/MS/MS analysis; type: ADME, organism-based
# Mus musculus [33] = experiment: Antiarthritic activity in DBA/1 mouse model of collagen-induced arthritis inflammation assessed as protection against woven porous bones dosed daily and orally beginning on day of primary immunization by microcomputed tomography imaging analysis; type: functional, organism-based
# Mus musculus [34] = experiment: Antiarthritic activity in DBA/1 mouse model of collagen-induced arthritis inflammation assessed as protection against bone mass loss dosed daily and orally beginning on day of primary immunization by microcomputed tomography imaging analysis; type: functional, organism-based
# [35] = molecular target: Tyrosine-protein kinase JAK2 (Homo sapiens, UniProt O60674); experiment: Inhibition of partial length human JAK2 expressed in bacterial system
# Mus musculus [36] = experiment: Decrease in anti-KLH IgM titers in chronic Balb/C mouse KLH antibody response model at 5 to 45 mg/kg, po qd administered through oral gavage after 14 days by ELISA; type: functional, organism-based
# Procedure, shortened: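 Chronic KLH challenge model in mice with compound given by mouth. Anti-KLH IgM appears in the first week after challenge. Switching to IgG anti-KLH is evident by day 14.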
# Cytochrome P450 2C8 = Cytochrome P450 2C8 (Homo sapiens, UniProt P10632); experiment: Inhibition of human liver microsomes CYP2C8 after 30 mins in presence of NADPH; type: ADME
# [37] = molecular target: Tyrosine-protein kinase TXK (Homo sapiens, UniProt P42681); experiment: Inhibition of partial length human TXK expressed in bacterial system
# Sequence of Tyrosine-protein kinase TXK (P42681 whole entry): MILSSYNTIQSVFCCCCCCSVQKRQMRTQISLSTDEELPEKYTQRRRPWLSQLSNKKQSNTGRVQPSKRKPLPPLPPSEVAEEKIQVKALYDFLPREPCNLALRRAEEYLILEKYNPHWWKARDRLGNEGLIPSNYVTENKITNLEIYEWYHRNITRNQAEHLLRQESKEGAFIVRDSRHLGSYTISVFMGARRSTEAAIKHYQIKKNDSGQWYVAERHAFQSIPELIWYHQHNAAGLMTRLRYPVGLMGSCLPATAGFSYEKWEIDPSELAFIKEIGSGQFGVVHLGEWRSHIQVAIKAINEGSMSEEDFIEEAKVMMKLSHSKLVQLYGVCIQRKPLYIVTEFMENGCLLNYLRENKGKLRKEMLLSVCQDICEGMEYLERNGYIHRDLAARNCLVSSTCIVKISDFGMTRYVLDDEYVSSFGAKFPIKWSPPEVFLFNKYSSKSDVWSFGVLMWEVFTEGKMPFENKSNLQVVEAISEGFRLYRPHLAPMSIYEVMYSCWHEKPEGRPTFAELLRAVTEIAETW
# Sequence of Proto-oncogene tyrosine-protein kinase receptor Ret (P07949 whole entry): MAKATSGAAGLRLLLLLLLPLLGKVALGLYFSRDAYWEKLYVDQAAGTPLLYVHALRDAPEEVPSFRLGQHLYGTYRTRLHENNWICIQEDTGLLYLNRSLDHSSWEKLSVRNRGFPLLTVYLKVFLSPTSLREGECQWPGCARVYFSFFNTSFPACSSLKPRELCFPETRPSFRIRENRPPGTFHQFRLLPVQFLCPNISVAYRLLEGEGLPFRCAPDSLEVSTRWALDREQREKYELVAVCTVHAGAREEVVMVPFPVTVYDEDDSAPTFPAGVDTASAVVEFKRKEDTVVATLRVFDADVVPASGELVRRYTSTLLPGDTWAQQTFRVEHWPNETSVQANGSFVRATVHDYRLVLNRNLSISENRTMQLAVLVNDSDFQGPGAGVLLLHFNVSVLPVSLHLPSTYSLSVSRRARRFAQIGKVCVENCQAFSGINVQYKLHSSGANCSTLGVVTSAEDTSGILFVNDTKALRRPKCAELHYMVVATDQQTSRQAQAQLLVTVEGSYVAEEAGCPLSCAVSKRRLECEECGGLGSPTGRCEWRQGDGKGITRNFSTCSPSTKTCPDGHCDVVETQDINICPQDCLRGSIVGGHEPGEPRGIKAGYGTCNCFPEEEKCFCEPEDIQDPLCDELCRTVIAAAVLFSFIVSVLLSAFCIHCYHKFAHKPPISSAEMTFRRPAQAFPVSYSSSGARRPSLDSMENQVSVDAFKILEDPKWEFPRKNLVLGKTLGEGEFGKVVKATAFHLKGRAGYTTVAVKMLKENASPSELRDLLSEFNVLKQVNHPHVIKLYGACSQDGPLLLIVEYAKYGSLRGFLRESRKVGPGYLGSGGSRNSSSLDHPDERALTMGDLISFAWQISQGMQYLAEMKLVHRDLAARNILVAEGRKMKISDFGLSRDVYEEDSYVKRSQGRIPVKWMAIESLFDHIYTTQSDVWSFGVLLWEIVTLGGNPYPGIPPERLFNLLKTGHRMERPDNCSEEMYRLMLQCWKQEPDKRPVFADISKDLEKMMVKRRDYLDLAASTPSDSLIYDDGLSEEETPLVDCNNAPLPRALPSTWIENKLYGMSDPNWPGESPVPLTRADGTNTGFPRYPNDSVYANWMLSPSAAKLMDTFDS
# Sequence of Cytochrome P450 2C8 (P10632 whole entry): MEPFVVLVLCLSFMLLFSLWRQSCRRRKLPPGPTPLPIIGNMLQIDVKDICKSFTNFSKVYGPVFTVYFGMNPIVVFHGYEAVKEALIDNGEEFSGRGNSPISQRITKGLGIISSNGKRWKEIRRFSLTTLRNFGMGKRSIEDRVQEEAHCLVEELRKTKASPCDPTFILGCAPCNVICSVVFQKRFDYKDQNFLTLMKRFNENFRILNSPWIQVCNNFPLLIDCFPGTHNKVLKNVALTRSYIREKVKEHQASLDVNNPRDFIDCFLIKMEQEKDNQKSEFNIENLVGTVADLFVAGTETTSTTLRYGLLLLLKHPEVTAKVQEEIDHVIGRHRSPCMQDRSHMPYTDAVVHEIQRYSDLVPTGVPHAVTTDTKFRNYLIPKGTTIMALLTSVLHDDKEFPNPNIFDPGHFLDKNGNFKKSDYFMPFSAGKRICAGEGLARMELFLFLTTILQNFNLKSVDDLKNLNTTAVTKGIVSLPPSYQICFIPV
# Sequence of Cytochrome P450 1A2 (P05177 whole entry): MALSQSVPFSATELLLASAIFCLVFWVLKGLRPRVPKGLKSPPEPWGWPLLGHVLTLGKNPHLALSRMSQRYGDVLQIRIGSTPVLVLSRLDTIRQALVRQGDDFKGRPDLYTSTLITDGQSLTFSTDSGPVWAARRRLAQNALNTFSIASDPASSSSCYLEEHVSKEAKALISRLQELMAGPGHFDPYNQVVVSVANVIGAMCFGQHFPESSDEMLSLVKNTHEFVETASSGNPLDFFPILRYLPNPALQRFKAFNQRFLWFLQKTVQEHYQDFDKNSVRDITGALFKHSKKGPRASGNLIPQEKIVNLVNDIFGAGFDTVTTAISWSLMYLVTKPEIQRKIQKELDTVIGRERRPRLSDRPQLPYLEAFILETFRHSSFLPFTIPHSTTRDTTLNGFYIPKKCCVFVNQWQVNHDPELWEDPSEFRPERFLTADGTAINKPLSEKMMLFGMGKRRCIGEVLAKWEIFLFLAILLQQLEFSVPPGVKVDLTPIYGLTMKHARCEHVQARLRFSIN
# Sequence of Receptor tyrosine-protein kinase erbB-4 (Q15303 whole entry): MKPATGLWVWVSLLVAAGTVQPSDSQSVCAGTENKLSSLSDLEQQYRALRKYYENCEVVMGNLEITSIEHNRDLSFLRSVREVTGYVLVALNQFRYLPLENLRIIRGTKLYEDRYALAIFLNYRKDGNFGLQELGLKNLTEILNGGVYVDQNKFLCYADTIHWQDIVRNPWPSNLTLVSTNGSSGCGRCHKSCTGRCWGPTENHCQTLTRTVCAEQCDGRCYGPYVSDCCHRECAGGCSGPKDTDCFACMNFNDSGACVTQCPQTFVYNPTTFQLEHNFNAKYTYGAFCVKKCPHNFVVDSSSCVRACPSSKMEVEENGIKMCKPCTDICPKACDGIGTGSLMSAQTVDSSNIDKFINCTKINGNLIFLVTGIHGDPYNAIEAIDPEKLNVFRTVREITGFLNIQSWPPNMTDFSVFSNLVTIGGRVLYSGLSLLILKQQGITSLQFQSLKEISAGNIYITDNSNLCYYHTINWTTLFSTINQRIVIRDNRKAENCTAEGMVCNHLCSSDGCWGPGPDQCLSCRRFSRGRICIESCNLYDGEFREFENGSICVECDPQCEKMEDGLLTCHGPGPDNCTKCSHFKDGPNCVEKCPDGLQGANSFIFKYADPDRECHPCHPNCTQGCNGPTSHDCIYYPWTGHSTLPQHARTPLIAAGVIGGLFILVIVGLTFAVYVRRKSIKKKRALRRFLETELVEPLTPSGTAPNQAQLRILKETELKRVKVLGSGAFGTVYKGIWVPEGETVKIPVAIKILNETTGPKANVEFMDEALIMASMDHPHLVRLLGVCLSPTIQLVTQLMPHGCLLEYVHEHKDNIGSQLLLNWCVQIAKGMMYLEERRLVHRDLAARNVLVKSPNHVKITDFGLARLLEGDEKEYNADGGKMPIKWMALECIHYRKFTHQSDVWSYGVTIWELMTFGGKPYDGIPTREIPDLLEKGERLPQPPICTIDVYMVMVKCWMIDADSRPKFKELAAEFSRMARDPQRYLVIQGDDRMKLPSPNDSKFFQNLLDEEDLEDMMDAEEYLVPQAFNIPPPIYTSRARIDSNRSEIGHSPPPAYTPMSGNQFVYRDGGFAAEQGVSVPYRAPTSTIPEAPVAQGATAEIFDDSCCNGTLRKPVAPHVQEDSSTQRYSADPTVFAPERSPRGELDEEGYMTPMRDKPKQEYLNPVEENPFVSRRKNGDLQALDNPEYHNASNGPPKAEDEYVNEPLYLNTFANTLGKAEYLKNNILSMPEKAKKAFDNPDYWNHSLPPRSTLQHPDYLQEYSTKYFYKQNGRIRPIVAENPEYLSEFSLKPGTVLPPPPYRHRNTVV
# Sequence of BDNF/NT-3 growth factors receptor (Q16620 whole entry): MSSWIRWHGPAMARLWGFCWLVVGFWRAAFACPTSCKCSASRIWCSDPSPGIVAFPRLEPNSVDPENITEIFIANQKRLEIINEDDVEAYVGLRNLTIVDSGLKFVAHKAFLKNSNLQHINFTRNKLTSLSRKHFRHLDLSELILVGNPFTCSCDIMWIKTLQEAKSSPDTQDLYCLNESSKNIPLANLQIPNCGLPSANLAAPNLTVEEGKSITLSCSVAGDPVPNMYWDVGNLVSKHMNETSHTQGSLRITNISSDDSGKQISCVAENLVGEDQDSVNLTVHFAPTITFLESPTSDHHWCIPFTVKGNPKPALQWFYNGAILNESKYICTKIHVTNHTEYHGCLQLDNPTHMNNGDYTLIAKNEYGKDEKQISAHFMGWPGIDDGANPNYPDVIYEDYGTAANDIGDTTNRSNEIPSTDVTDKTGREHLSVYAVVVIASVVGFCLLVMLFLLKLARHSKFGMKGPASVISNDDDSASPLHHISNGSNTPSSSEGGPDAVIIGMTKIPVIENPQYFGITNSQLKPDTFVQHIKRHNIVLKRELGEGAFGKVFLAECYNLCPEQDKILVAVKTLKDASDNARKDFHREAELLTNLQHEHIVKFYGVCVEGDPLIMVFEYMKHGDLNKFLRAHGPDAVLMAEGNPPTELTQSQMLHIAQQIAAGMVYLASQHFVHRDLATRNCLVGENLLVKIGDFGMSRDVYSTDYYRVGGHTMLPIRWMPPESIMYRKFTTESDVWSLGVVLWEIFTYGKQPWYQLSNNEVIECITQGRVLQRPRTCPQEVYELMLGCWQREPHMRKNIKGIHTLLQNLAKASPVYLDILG
structure (smiles),measurement,setting,value
Cc1c(-c2ccc(C(N)=O)c3[nH]c4cc(C(C)(C)O)ccc4c23)cccc1-n1cnc2ccccc2c1=O,IC50,Cytochrome P450 1A2,> 40000 nM
same,Vd,[1],1.7 L/kg
same,IC50,[2],110 nM
same,AUC,[3],32 µM·h
same,IC50,Cytochrome P450 3A4,> 40000 nM
same,Activity,Mus musculus [4],Active
same,half-life,[5],4 h
same,Activity,Mus musculus [6],Dose-dependent effect
same,Activity,Mus musculus [7],40%
same,clearance,[8],4.9 mL/min/kg
same,IC50,[9],100 nM
same,fraction unbound,[10],0.006
same,IC50,Cytochrome P450 2C9,> 8000 nM
same,Activity,Mus musculus [11],85 - 90%
same,Activity,Salmonella typhimurium,Non-Toxic
same,Papp B→A,[12],12.2 ×10⁻⁶ cm/s
same,solubility,[13],< 1 µg/mL
same,fraction unbound,[14],0.01
same,IC50,[15],150 nM
same,IC50,[16],30 nM
same,Activity,Mus musculus [17],Dose-dependent effect
same,Tmax,[18],2.7 h
same,clearance,[19],3.7 mL/min/kg
same,Tmax,[20],3 h
same,Tmax,[21],5 h
same,Papp,[22],102 ×10⁻⁶ cm/s
same,Time,Mus musculus [23],12 h
same,Papp,[24],87.6 ×10⁻⁶ cm/s
same,Papp A→B,[25],< 1.5 ×10⁻⁶ cm/s
same,AUC,[26],30.8 µM·h
same,solubility,[27],60 µg/mL
same,bioavailability,[28],84%
same,Cmax,[29],8.96 µM
same,solubility,[30],6 µg/mL
same,IC50,[31],50 nM
same,half-life,[32],5.1 h
same,Activity,Mus musculus [33],Dose-dependent effect
same,Activity,Mus musculus [34],Dose-dependent effect
same,IC50,[35],370 nM
same,Activity,Mus musculus [36],Active
same,IC50,Cytochrome P450 2C8,> 8000 nM
same,IC50,[37],180 nM

# Source: ChEMBL document CHEMBL4428066, “Small Molecule Reversible Inhibitors of Bruton's Tyrosine Kinase (BTK): Structure-Activity Relationships Leading to the Identification of 7-(2-Hydroxypropan-2-yl)-4-[2-methyl-3-(4-oxo-3,4-dihydroquinazolin-3-yl)phenyl]-9H-carbazole-1-carboxamide (BMS-935177)” (J Med Chem, 2016)
